MEKK2wt PB1 HTS: raises or lowers MEK5 binding to wildtype human MEKK2 PB1 domain; bead flow cytometry, Alexa488-MEK5 binding to MEKK2 WT; actives lie on both sides; 290,000 compounds, 1.1% hits; binding response (% of control), % at 10 µM; Q9Y2U5; in the data active = binding response below about 67% or above about 130%
MEKK3 PB1 HTS: MEKK3-MEK5 PB1 interaction, increase or decrease | Q99759 | binding response (% of control), % at 10 µM | 290,000 compounds, 1.4% hits | AID 1529 | bead-based flow cytometry, Alexa488-MEK5 binding to MEKK3; actives lie on both sides; 0 = blocked by unlabeled MEK5, 100 = vehicle;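 active = binding response more than 3 SD above or below the average of its plate-row segment, actives on both sides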;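 also: Alexa488 bead fluorescence after subtracting the streptavidin-only scavenger bead signal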
Apaf-1 inh: human Apaf-1 inhibition; O14727; reconstituted apoptosome caspase-3 activity, DEVD-Rh110 fluorescence; inhibition, % at 20 µM; 330,000 compounds, 0.71% hits; active = inhibition of at least 40% at 20 µM
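Material: reconstituted apoptosome with Apaf-1, cytochrome c, caspase-9, procaspase-3, dATP / Buffer or medium: pH 7.5 Hepes buffer with CHAPS, BSA, DTT / Also added: cytochrome c with DEVD-Rh110 / Schedule: compound with Apaf-1, dATP, procaspase-3 30 min, then 50 min reaction, room temperature / Technique: rhodamine 110 fluorescence at Ex 480/Em 540 nm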
MEKK2 mut-MEK5: signal of MEK5 binding to mutant human MEKK2 PB1 domain | percent response, % at 10 µM | AID 1530 | 290,000 compounds, 0.35% hits | bead flow cytometry, Alexa488-MEK5 binding to MEKK2 mutant; in the data active = percent response above about 24%, passing the limit was not always enough
UBC13 polyUb: blocks human UBC13 polyubiquitin chain formation; P61088; TR-FRET; inhibition, % at 20 µM; 330,000 compounds, 0.47% hits; AID 485273; in the data active = inhibition above about 45%, passing the limit was not always enough
Target sequence (P61088 whole entry, looked up): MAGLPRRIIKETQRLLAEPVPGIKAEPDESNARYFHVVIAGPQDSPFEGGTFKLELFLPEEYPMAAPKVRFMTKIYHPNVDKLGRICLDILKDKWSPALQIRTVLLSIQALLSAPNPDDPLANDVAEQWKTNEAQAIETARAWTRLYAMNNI
Casp3 counter: counter-screen for UBC13 inhibitors: human caspase-3 inhibition; 1,400 compounds, 4% hits; Recombinant caspase-3, Caspase-Glo 3/7 luminescence, 60 min; shares compounds with UBC13 polyUb; AID 488856; inhibition, % at 20 µM;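 active = mean inhibition across replicates above about 26%, limit read from the data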
Target sequence (P42574 whole entry, looked up): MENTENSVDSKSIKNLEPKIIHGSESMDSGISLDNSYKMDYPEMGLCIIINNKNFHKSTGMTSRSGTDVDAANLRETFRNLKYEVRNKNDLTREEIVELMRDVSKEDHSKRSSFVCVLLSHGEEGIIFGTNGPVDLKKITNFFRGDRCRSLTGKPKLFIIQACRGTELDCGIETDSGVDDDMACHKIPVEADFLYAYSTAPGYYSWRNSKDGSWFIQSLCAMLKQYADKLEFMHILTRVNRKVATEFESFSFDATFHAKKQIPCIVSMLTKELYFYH
UBC13 confirm: confirmation of human UBC13 polyubiquitin inhibitors. UBC13 polyubiquitination, TR-FRET, biochemical. inhibition, % at 10 µM. shares compounds with UBC13 polyUb. 1,400 compounds, 68% hits; in the data active = inhibition above about 45%
Numbers stand for hits. Sampled rows, rich in hits. Any-hit rate of the full collection: about 2.9%.

For CC(=O)c1ccccc1OCC(O)CN1CCN(CCN2C(=O)c3cccc4cccc(c34)C2=O)CC1 (centres undefined) the results were MEKK2wt PB1 HTS inactive, MEKK3 PB1 HTS inactive, Apaf-1 inh inactive, MEKK2 mut-MEK5 inactive, UBC13 polyUb 54.0, Casp3 counter inactive and UBC13 confirm 59.8.
For COc1cc(NC(=O)CSc2nnnn2C2CCCC2)cc(OC)c1 the results were MEKK2wt PB1 HTS inactive, MEKK3 PB1 HTS inactive, Apaf-1 inh inactive, MEKK2 mut-MEK5 inactive and UBC13 polyUb inactive.
CN1CCc2c(sc(/N=C/c3c[nH]c4ccccc34)c2C(N)=O)C1 was read as MEKK2wt PB1 HTS inactive, MEKK3 PB1 HTS inactive, Apaf-1 inh inactive, MEKK2 mut-MEK5 inactive, UBC13 polyUb 85.4, Casp3 counter inactive and UBC13 confirm inactive.
For Cc1ccnc(NS(=O)(=O)c2cc(C(F)(F)F)ccc2Cl)c1 the results were MEKK2wt PB1 HTS inactive, MEKK3 PB1 HTS inactive, Apaf-1 inh inactive, MEKK2 mut-MEK5 inactive and UBC13 polyUb inactive.
Cc1c(C)c2ccc(OCC(=O)NCCCn3ccnc3)c(C)c2oc1=O was read as MEKK2wt PB1 HTS inactive, MEKK3 PB1 HTS inactive, Apaf-1 inh inactive, MEKK2 mut-MEK5 inactive and UBC13 polyUb inactive.
Screening C[C@H]1CN([C@@H](C)CO)C(=O)Cc2cc(NC(=O)Cc3ccccc3)ccc2O[C@H]1CN(C)C(=O)Nc1cccc2ccccc12 returned Apaf-1 inh inactive and UBC13 polyUb inactive.
`Cc1ccc(NC(=O)C2CCN(c3ncnc4c3nc3n4CCCCC3)CC2)cc1Cl` gave MEKK2wt PB1 HTS inactive, MEKK3 PB1 HTS inactive, Apaf-1 inh inactive, MEKK2 mut-MEK5 inactive, UBC13 polyUb 72.4, Casp3 counter inactive and UBC13 confirm 94.5.
For O=C(CCC(=O)N1CCOc2ccc(Cl)cc21)NCCCN1CCN(c2ccccc2F)CC1 the results were MEKK2wt PB1 HTS inactive, MEKK3 PB1 HTS inactive, Apaf-1 inh inactive, MEKK2 mut-MEK5 inactive, UBC13 polyUb 62, Casp3 counter inactive and UBC13 confirm inactive.
`COc1cccc(-c2nn3c(-c4ccco4)nnc3s2)c1` gave MEKK2wt PB1 HTS inactive, MEKK3 PB1 HTS inactive, Apaf-1 inh inactive, MEKK2 mut-MEK5 inactive and UBC13 polyUb inactive.
Screening CCOc1ccc(OCC(=O)NCCc2nc3ccccc3[nH]2)cc1 returned MEKK2wt PB1 HTS inactive, MEKK3 PB1 HTS inactive, Apaf-1 inh inactive, MEKK2 mut-MEK5 inactive and UBC13 polyUb inactive.
Screening O=C(NCCCSc1ccccc1)c1cc(Br)ccc1O returned MEKK2wt PB1 HTS inactive, MEKK3 PB1 HTS inactive, Apaf-1 inh inactive, MEKK2 mut-MEK5 inactive and UBC13 polyUb inactive.
CCOC(=O)c1cccc(NC(=O)Cn2nc(C)n3cccc3c2=O)c1 was read as MEKK2wt PB1 HTS inactive, MEKK3 PB1 HTS inactive, Apaf-1 inh inactive, MEKK2 mut-MEK5 inactive and UBC13 polyUb inactive.
For CCC1CCCCN1CCCNC(=O)C1CCN(c2ncnc3c2nc2n3CCCCC2)CC1 (centres undefined) the results were MEKK2wt PB1 HTS inactive, MEKK3 PB1 HTS inactive, Apaf-1 inh inactive, MEKK2 mut-MEK5 inactive, UBC13 polyUb 52.9, Casp3 counter inactive and UBC13 confirm 62.7.
`COc1ccc(Cl)cc1/C=N/NC(=O)c1c(-c2ccccc2)noc1C` gave MEKK2wt PB1 HTS inactive, MEKK3 PB1 HTS inactive, Apaf-1 inh inactive, MEKK2 mut-MEK5 inactive, UBC13 polyUb 55.8, Casp3 counter inactive and UBC13 confirm inactive.
`O=C1CCN(Cc2ccccc2)C=C1c1ccc(Br)cc1` gave Apaf-1 inh inactive and UBC13 polyUb inactive.
Screening CCOC(=O)c1c(/N=C/c2cccc([N+](=O)[O-])c2O)sc(C)c1C returned MEKK2wt PB1 HTS inactive, MEKK3 PB1 HTS inactive, Apaf-1 inh inactive, MEKK2 mut-MEK5 inactive and UBC13 polyUb inactive.
CCOc1ccc(S(=O)(=O)N2CCOCC2)cc1NC(=O)CN1C(=O)NC(CC)(c2ccccc2)C1=O (centres undefined) was read as MEKK2wt PB1 HTS inactive, MEKK3 PB1 HTS inactive, Apaf-1 inh inactive, MEKK2 mut-MEK5 inactive and UBC13 polyUb inactive.
Screening COC(=O)C1=C(C)NC2=C(C(=O)CC(c3cccs3)C2)C1c1ccsc1 (centres undefined) returned MEKK2wt PB1 HTS inactive, MEKK3 PB1 HTS inactive and MEKK2 mut-MEK5 inactive.
Cc1ccc(-c2oc3ncnc(N)c3c2-c2ccc(C)cc2)cc1 was read as MEKK2wt PB1 HTS inactive, MEKK3 PB1 HTS inactive, Apaf-1 inh inactive, MEKK2 mut-MEK5 inactive, UBC13 polyUb 88, Casp3 counter inactive and UBC13 confirm 82.
`Cc1ccc(-c2[nH]c3cc(C(=O)NCCCn4ccnc4)ccc3c(=O)c2O)cc1` gave MEKK2wt PB1 HTS inactive, MEKK3 PB1 HTS inactive, Apaf-1 inh inactive, MEKK2 mut-MEK5 inactive, UBC13 polyUb 46, Casp3 counter inactive and UBC13 confirm inactive.
`COc1ccc(OCC(=O)OCC(=O)c2ccc(OC)c(F)c2)cc1` gave Apaf-1 inh inactive and UBC13 polyUb inactive.
`CC(=NCc1ccco1)c1c(C)[nH]n(-c2nc3ccccc3s2)c1=O` gave MEKK2wt PB1 HTS inactive, MEKK3 PB1 HTS inactive, Apaf-1 inh inactive, MEKK2 mut-MEK5 inactive, UBC13 polyUb 53, Casp3 counter 78 and UBC13 confirm inconclusive.
For COc1ccc(C(=O)NC(=S)NNC(=O)c2cnccn2)cc1 the results were MEKK2wt PB1 HTS inactive, MEKK3 PB1 HTS inactive, Apaf-1 inh inactive, MEKK2 mut-MEK5 inactive and UBC13 polyUb inactive.
CC1CCCCN1c1ccc(N)cc1C(N)=O (centres undefined) was read as MEKK2wt PB1 HTS inactive, MEKK3 PB1 HTS inactive, Apaf-1 inh inactive, MEKK2 mut-MEK5 inactive and UBC13 polyUb inactive.
For O=S(=O)(NCC(c1cccs1)N1CCc2ccccc2C1)c1ccccc1 (centres undefined) the results were Apaf-1 inh inactive and UBC13 polyUb inactive.
CC1CCCCN1CCNC(=O)c1cc2c(=O)n(C)c3ccccc3c2n1C (centres undefined) was read as MEKK2wt PB1 HTS inactive, MEKK3 PB1 HTS inactive, Apaf-1 inh inactive, MEKK2 mut-MEK5 inactive, UBC13 polyUb 46, Casp3 counter inactive and UBC13 confirm 46.
`Cc1ccc(C)c(OCC(O)CN2CCN(CCN3C(=O)c4cccc5cccc(c45)C3=O)CC2)c1` (centres undefined) gave MEKK2wt PB1 HTS inactive, MEKK3 PB1 HTS inactive, Apaf-1 inh inactive, MEKK2 mut-MEK5 inactive, UBC13 polyUb 83.8, Casp3 counter inactive and UBC13 confirm 101.4.
`COc1ccc(OCCCCn2c(CO)nc3ccccc32)cc1` gave MEKK2wt PB1 HTS inactive, MEKK3 PB1 HTS inactive, Apaf-1 inh inactive, MEKK2 mut-MEK5 inactive and UBC13 polyUb inactive.

Source: PubChem BioAssay (several laboratories)
